Consider two compounds from ChEMBL document CHEMBL1255395, “Laninamivir prodrug CS-8958, a long-acting neuraminidase inhibitor, shows superior anti-influenza virus activity after a single administration” (Antimicrob Agents Chemother, 2010).

What is called half-life is how long it takes for the measured level to halve. High values mean slow decline, low ones rapid decline.

The nature of series [1]: Half life in mouse. As to conditions: in vivo. The format is ADME, organism-based.
The subject of series [2] is Influenza A virus. Nature of the series: Antimicrobial activity against Influenza A virus (A/Puerto Rico/8/34(H1N1)) infected in BALB/c mouse assessed as increase in mouse survival at 1.1 mg/kg, po for 7 days post infection. The series is classed as functional, organism-based. The arrangement: dose 1.1 mg/kg. As to conditions: A/Puerto Rico/8/1934(H1N1).
Series [3] deals with Influenza B virus. Nature of the series: Antimicrobial activity against Influenza B virus (B/Malaysia/2506/2004) infected po dosed Mustela putorius furo assessed as nasal viral titer treated bid after 4 hrs post infection measured after 1 day. The format is functional, organism-based. In a few lines:
(§1)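 Ferrets (600–800 g), seronegative by hemagglutination inhibition, anaesthetized with ketamine/xylazine and infected with B/Malaysia/2506/2004, 1,000 PFU/100 μl. From 4 hpi they received either a single intranasal dose (saline, 0.05 or 0.5 μmol/kg) or 25 mg/kg oral twice daily. Nasal wash titers measured by MDCK plaque assay on days 1, 2 and 3, log10 PFU/ml (n = 5). Undetectable samples entered at the lower limit of detection.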

In series [4] the test system is Influenza A virus. Nature of the series: Antimicrobial activity against Influenza A virus (A/Puerto Rico/8/34(H1N1)) infected in BALB/c mouse assessed as increase in mouse survival at 1.1 mg/kg, po for 12 hrs post infection. The series is classed as functional, organism-based. The arrangement: dose 1.1 mg/kg. As to conditions: A/Puerto Rico/8/1934(H1N1).
The test system of series [5] is Influenza A virus. Nature of the series: Antimicrobial activity against Influenza A virus (A/Puerto Rico/8/34(H1N1)) infected in BALB/c mouse assessed as increase in mouse survival at 11 mg/kg, po for 1 day post infection. The series is classed as functional, organism-based. The arrangement: dose 11 mg/kg. As to conditions: A/Puerto Rico/8/1934(H1N1).
Series [6] has as its system Influenza A virus. Kind of series: Antimicrobial activity against Influenza A virus (A/Puerto Rico/8/34(H1N1)) infected in BALB/c mouse assessed as reduction in viral titer in lung at 1 mg/kg, po bid repeated regimen after 11 hrs post infection. Also on record: dose 1 mg/kg. The format is functional, organism-based. As to conditions: A/Puerto Rico/8/1934(H1N1), TDE = time-dependent effect. In a few lines:
(§2)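 BALB/c mice infected intranasally with A/PR/8/34 at 30 PFU. Oral drug was given twice daily from 11 hpi with intranasal saline at 11 hpi, or a single intranasal dose at 11 hpi with oral saline on the same schedule. Lungs (n = 3) were harvested at 35, 59 and 83 hpi. Titers were measured by MDCK plaque assay, log10 PFU/lungs.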

For series [7], the system named is Influenza A virus. Nature of the series: Antimicrobial activity against oseltamivir-sensitive influenza A virus (A/Yokohama/67/2006 (H1N1)) clone 1 infected in BALB/c mouse assessed as reduction in viral titer in lung at 1.0 mg/kg, po administered qd post 13 hrs infection measured after 37 hrs post infection. The series is classed as functional, organism-based. The arrangement: dose 1 mg/kg.

Series [8] concerns Influenza A virus. Kind of series: Antimicrobial activity against Influenza A virus (A/Puerto Rico/8/34(H1N1)) infected in BALB/c mouse assessed as increase in mouse survival at 1.1 mg/kg, po for 1 day post infection. The series is classed as functional, organism-based. The arrangement: dose 1.1 mg/kg. As to conditions: A/Puerto Rico/8/1934(H1N1).
Series [9] concerns Influenza A virus. Nature of the series: Antimicrobial activity against Influenza A virus (A/Puerto Rico/8/34(H1N1)) infected in BALB/c mouse assessed as increase in mouse survival at 110 mg/kg, po for 1 days before infection. Also on record: dose 110 mg/kg. As to conditions: A/Puerto Rico/8/1934(H1N1). The format is functional, organism-based. Put shortly:
(§3)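 Mice received one oral dose (200 μl in saline) at 1 day or 12 h before intranasal infection with A/PR/8/34 at 100 PFU. Saline controls were dosed intranasally 7 days before infection. n = 8 per group. Survival was monitored to 20 dpi and compared with saline by log-rank test.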

Series [10] concerns Influenza B virus. Kind of series: Antimicrobial activity against Influenza B virus (B/Malaysia/2506/2004) infected po dosed Mustela putorius furo assessed as nasal viral titer treated bid after 4 hrs post infection measured after 3 days. The format is functional, organism-based. Put shortly:
as §1

For series [11], the system named is Influenza A virus. Nature of the series: Antimicrobial activity against oseltamivir-sensitive influenza A virus (A/Yokohama/67/2006 (H1N1)) clone 1 infected in BALB/c mouse assessed as reduction in viral titer in lung at 10 mg/kg, po administered QD post 13 hrs infection measured after 85 hrs post infection. The format is functional, organism-based. Also on record: dose 10 mg/kg.

For series [12], the system named is Influenza A virus. Nature of the series: Antimicrobial activity against Influenza A virus (A/Puerto Rico/8/34(H1N1)) infected in BALB/c mouse assessed as increase in mouse survival at 11 mg/kg, po for 4 days post infection. The arrangement: dose 11 mg/kg. As to conditions: A/Puerto Rico/8/1934(H1N1). The format is functional, organism-based.
Series [13] deals with Influenza A virus. Nature of the series: Antimicrobial activity against Influenza A virus (A/Puerto Rico/8/34(H1N1)) infected in BALB/c mouse assessed as increase in mouse survival at 1.1 mg/kg, po for 4 days post infection. The series is classed as functional, organism-based. Also on record: dose 1.1 mg/kg. As to conditions: A/Puerto Rico/8/1934(H1N1).
The subject of series [14] is Influenza A virus. Kind of series: Antimicrobial activity against Influenza A virus (A/Puerto Rico/8/34(H1N1)) infected in BALB/c mouse assessed as increase in mouse survival at 1.1 mg/kg, po bid administered 11 hrs post infection for 5 days […] infection measured on day 20. The series is classed as functional, A/Puerto Rico/8/1934(H1N1). Put shortly:
(§4)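 Female BALB/c mice (5–6 weeks) infected intranasally with A/PR/8/34 at 100 PFU, n = 10 per group. Each mouse got one intranasal dose at 11 hpi plus oral doses twice daily from 11 hpi to 120 hpi. Drug went by one route and saline by the other, all in saline vehicle. Survival was followed daily to day 20 and analysed by Kaplan-Meier with a log-rank test against the saline group.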

In series [15] the test system is Influenza A virus. Kind of series: Antimicrobial activity against Influenza A virus (A/Puerto Rico/8/34(H1N1)) infected in BALB/c mouse assessed as increase in mouse survival at 1.1 mg/kg, po bid administered 11 hrs post infection for 5 days […] infection. The format is functional, organism-based. As to conditions: A/Puerto Rico/8/1934(H1N1). Also on record: dose 1.1 mg/kg. In a few lines:
as §4

The subject of series [16] is Influenza A virus. Kind of series: Antimicrobial activity against oseltamivir-sensitive influenza A virus (A/Yokohama/67/2006 (H1N1)) clone 1 infected in BALB/c mouse assessed as reduction in viral titer in lung at 10 mg/kg, po administered QD post 13 hrs infection measured after 37 hrs post infection. The format is functional, organism-based. Also on record: dose 10 mg/kg.

Series [17] concerns Influenza A virus. Nature of the series: Antimicrobial activity against Influenza A virus (A/Puerto Rico/8/34(H1N1)) infected in BALB/c mouse assessed as reduction in viral titer in lung at 10 mg/kg, po bid repeated regimen after 11 hrs post infection. The series is classed as functional, organism-based. The arrangement: dose 10 mg/kg. As to conditions: A/Puerto Rico/8/1934(H1N1), TDE = time-dependent effect. In a few lines:
as §2

The test system of series [18] is Influenza A virus. Nature of the series: Antimicrobial activity against oseltamivir-sensitive influenza A virus (A/Yokohama/67/2006 (H1N1)) clone 1 infected in BALB/c mouse assessed as reduction in viral titer in lung at 1.0 mg/kg, po administered QD post 13 hrs infection measured after 61 hrs post infection. The arrangement: dose 1 mg/kg. The format is functional, organism-based.

Series [19] is filed under the species Rattus norvegicus. Nature of the series: Half life in rat assessed as oseltamivir carboxylate. The series is classed as ADME, organism-based. As to conditions: in vivo.
Series [20] concerns Influenza A virus. Nature of the series: Antimicrobial activity against oseltamivir-sensitive influenza A virus (A/Yokohama/67/2006 (H1N1)) clone 1 infected in BALB/c mouse assessed as reduction in viral titer in lung at 1.0 mg/kg, po administered QD post 13 hrs infection measured after 85 hrs post infection. The series is classed as functional, organism-based. The arrangement: dose 1 mg/kg.

Series [21] relates to Influenza B virus. Nature of the series: Antimicrobial activity against Influenza B virus (B/Malaysia/2506/2004) infected po dosed Mustela putorius furo assessed as nasal viral titer treated bid after 4 hrs post infection measured after 2 days. The format is functional, organism-based. Put shortly:
as §1

In series [22] the test system is Influenza A virus. Nature of the series: Antimicrobial activity against oseltamivir-sensitive influenza A virus (A/Yokohama/67/2006 (H1N1)) clone 1 infected in BALB/c mouse assessed as reduction in viral titer in lung at 10 mg/kg, po administered QD post 13 hrs infection measured after 61 hrs post infection. The series is classed as functional, organism-based. Also on record: dose 10 mg/kg.

In series [23] the test system is Influenza A virus. Nature of the series: Antimicrobial activity against Influenza A virus (A/Puerto Rico/8/34(H1N1)) infected in BALB/c mouse assessed as increase in mouse survival at 11 mg/kg, po for 7 days post infection. As to conditions: A/Puerto Rico/8/1934(H1N1). The format is functional, organism-based. Also on record: dose 11 mg/kg.
Series [24] deals with Influenza A virus. Nature of the series: Antimicrobial activity against Influenza A virus (A/Puerto Rico/8/34(H1N1)) infected in BALB/c mouse assessed as increase in mouse survival at 11 mg/kg, po for 12 hrs post infection. The format is functional, organism-based. Also on record: dose 11 mg/kg. As to conditions: A/Puerto Rico/8/1934(H1N1).
The subject of series [25] is Influenza A virus. Kind of series: Antimicrobial activity against Influenza A virus (A/Puerto Rico/8/34(H1N1)) infected in BALB/c mouse assessed as increase in mouse survival at 110 mg/kg, po for 12 hrs before infection. As to conditions: A/Puerto Rico/8/1934(H1N1). The series is classed as functional, organism-based. The arrangement: dose 110 mg/kg. Put shortly: as §3

Activity calls are given as the source filed them. The rule behind the calls is not given here.

Turning to `CO[C@@H]([C@@H]1OC(C(=O)O)=C[C@H](NC(=N)N)[C@H]1NC(C)=O)[C@H](O)CO` [LANINAMIVIR], in series [1], the half-life is 41.4 h.

As to `CCOC(=O)C1=C[C@@H](OC(CC)CC)[C@H](NC(C)=O)[C@@H](N)C1.O=P(O)(O)O` [OSELTAMIVIR PHOSPHATE], the result in [2], in series [4], in [5], in [8], in [12] and in series [13] was inactive. The outcome in [23] and in series [24] was inactive. For the same compound, the Activity result is “Dose-dependent effect” in series [3]; “tde” in [6]; “Dose-dependent effect” in series [10]; 50% in series [14]; “tde” in series [17]; “Dose-dependent effect” in [21]. The result in [7], in series [9], in series [11], in [15], in series [16] and in series [18] was Active. Further, the result in series [20], in [22] and in series [25] was Active. Further, the t1/2 in series [19] was determined as 7 h.
